Measurements taken from ChEMBL document CHEMBL4024771, “Optimization of Orally Bioavailable Enhancer of Zeste Homolog 2 (EZH2) Inhibitors Using Ligand and Property-Based Design Strategies: Identification of Development Candidate …” (J Med Chem, 2018).
pIC50, pKi: −log10 of the molar value. Values after ≈ are worked out from the molar mass of the structure shown. Blank lines part the entries; values can stand above or below the molecule they belong to.

Legend:
[1] = system: KARPAS-422; test: Antiproliferative activity against human KARPAS422 cells after 72 hrs by resazurin assay; type: functional, cell-based; conditions: karpas-422
[2] = system: Liver; test: Intrinsic clearance in human liver microsomes assessed per mg protein at 1 uM preincubated for 10 mins followed by NADPH addition measured after 45 mins by LC-MS/MS analysis; type: ADME, microsome; conditions: microsomes, 0.75 h, 1 µM
Method in brief: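 Test compound (1 μM) with pooled liver microsomes (0.8 mg/mL protein) in 100 mM potassium phosphate pH 7.4, 10 min preincubation, started with 2 mM NADPH, 45 min at 37 °C, in triplicate. Samples quenched with cold methanol containing buspirone internal standard, analysed by LC−MS/MS. CLint derived from t1/2 of parent loss (log-linear slope).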

[3] = Kinetic solubility of the compound; type: physicochemical; conditions: for solubility kinetic: read-out: Kinetic_solubility
[4] = Passive permeability in MDCK cells at 2 uM after 90 mins by LC-MS/MS analysis; type: ADME, cell-based, Canis lupus familiaris; conditions: dog; for Papp at […], 2 µM: MDCK, read-out: permeability; for permeability: mdck, 2 µM
Method in brief: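 Low-efflux MDCK cells (MDCK-LE) on 96-well inserts, used on day 4. Monodirectional transport of 2 μM drug in transport buffer with 0.1% DMSO at 37 °C. Donor and receiver sampled at 0 and 90 min for LC−MS/MS. Donor pH 6.5 and 7.4, receiver pH 7.4.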

[5] = Lipophilicity, log D of the compound at pH 7.4; conditions: buffer, pH 7.4, logD
[6] = biological target: Histone-lysine N-methyltransferase EZH2 (Homo sapiens, UniProt Q15910); test: Inhibition of EZH2 in human KARPAS422 cells assessed as reduction in H3K27me3 level after 72 hrs by ELISA
Sequence of Histone-lysine N-methyltransferase EZH2 (Homo sapiens, UniProt Q15910) (Q15910 whole entry): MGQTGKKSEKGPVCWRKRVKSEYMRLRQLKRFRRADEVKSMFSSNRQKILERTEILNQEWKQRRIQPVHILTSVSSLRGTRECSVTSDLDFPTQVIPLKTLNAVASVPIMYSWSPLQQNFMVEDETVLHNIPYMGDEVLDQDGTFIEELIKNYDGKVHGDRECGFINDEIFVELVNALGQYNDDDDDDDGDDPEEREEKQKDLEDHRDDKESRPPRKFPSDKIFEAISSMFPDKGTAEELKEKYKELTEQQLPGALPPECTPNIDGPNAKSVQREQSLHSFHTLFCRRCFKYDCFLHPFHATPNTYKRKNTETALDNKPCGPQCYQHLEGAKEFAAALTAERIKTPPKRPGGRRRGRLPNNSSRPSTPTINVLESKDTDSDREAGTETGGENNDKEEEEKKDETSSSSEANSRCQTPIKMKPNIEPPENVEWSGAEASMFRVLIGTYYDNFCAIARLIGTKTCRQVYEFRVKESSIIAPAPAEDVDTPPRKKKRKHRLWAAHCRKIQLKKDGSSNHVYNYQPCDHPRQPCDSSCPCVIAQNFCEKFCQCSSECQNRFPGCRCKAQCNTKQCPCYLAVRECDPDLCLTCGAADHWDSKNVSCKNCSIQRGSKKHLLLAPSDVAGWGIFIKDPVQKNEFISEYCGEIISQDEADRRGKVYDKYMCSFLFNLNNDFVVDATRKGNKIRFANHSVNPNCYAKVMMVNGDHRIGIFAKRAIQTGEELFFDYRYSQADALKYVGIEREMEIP

[7] = biological target: Histone-lysine N-methyltransferase EZH2 (Homo sapiens, UniProt Q15910, Y641N); test: Inhibition of EZH2 Y641N mutant (unknown origin) using oligonucleosomes as substrate after 60 mins in presence of [3H]SAM by scintillation counting analysis
Sequence of Histone-lysine N-methyltransferase EZH2 (Homo sapiens, UniProt Q15910, Y641N) (Q15910 whole entry Y641N): as the sequence (Q15910 whole entry) above, with Y641N counted along it

Compound: COC(c1cc(Cl)c2c(c1Cl)C(=O)N(Cc1c(C)cc(C)[nH]c1=O)CC2)C1CCN(C(=O)CO)CC1 (stereo in doubt; (+)-16a)
- pIC50 [6]: 7.89
- pKi [7]: 9.60
- pIC50 [1]: 7.68
- microsomal CLint [2]: 42 µL/min/mg
- solubility kinetic [3]: 508 µM (≈ 273 µg/mL)
- Papp at […], 2 µM [4]: 7.3 ×10⁻⁶ cm/s
- logD [5]: 2.2

Compound: Cc1cc(C)c(CN2CCc3c(Cl)cc(C(CO)c4ccon4)c(Cl)c3C2=O)c(=O)[nH]1 (single isomer, unassigned; (+))
- pIC50 [1]: 6.91
- microsomal CLint [2]: 21.2 µL/min/mg
- solubility kinetic [3]: 596 µM (≈ 276 µg/mL)
- Papp at […], 2 µM [4]: 5.8 ×10⁻⁶ cm/s
- logD [5]: 2

Compound: COC(C)c1cc(Cl)c2c(c1Cl)C(=O)N(Cc1c(C)cc(C)[nH]c1=O)CC2 (stereo in doubt; (-)9a)
- pIC50 [1]: 6.55
- microsomal CLint [2]: 158 µL/min/mg
- Kinetic_solubility [3]: 55.3 µM
- Papp at […], 2 µM [4]: 26 ×10⁻⁶ cm/s
- logD [5]: 3.3

Compound: CCC(CO)c1cc(Cl)c2c(c1Cl)C(=O)N(Cc1c(C)cc(C)[nH]c1=O)CC2 (single isomer, unassigned; (+))
- pIC50 [6]: 6.86
- pKi [7]: 8.34
- pIC50 [1]: 6.91
- microsomal CLint [2]: 66.3 µL/min/mg
- Kinetic_solubility [3]: 324 µM
- Papp at […], 2 µM [4]: 10.9 ×10⁻⁶ cm/s
- logD [5]: 2.8

Compound: CCOC(c1cc(Cl)c2c(c1Cl)C(=O)N(Cc1c(C)cc(C)[nH]c1=O)CC2)C1CS(=O)(=O)C1 (single isomer, unassigned; (+))
- pIC50 [6]: 7.21
- pKi [7]: 8.54
- pIC50 [1]: 7.47
- microsomal CLint [2]: 124 µL/min/mg
- solubility kinetic [3]: 453 µM (≈ 233 µg/mL)
- Papp at […], 2 µM [4]: 12 ×10⁻⁶ cm/s
- logD [5]: 2.4

More lines, now with the values ahead:

- pIC50 [1]: 7.66
- microsomal CLint [2]: 92.6 µL/min/mg
- solubility kinetic [3]: 532 µM (≈ 277 µg/mL)
- Papp at […], 2 µM [4]: 11.5 ×10⁻⁶ cm/s
- logD [5]: 2.9
Compound: COC(c1cc(Cl)c2c(c1Cl)C(=O)N(Cc1c(C)cc(C)[nH]c1=O)CC2)C1CCN(C(C)=O)CC1 (single isomer, unassigned; (+))

- pIC50 [6]: 7.82
- pKi [7]: 9.42
- pIC50 [1]: 7.77
- microsomal CLint [2]: 25.9 µL/min/mg
- Kinetic_solubility [3]: 508 µM
- Papp at […], 2 µM [4]: 2.5 ×10⁻⁶ cm/s
- logD [5]: 2.1
Compound: Cc1cc(C)c(CN2CCc3c(Cl)cc(C(CO)C4CCOC4)c(Cl)c3C2=O)c(=O)[nH]1 (stereo in doubt; (-)-6b)

- pIC50 [6]: 8.15
- pKi [7]: 9.22
- pIC50 [1]: 7.60
- microsomal CLint [2]: 108 µL/min/mg
- Kinetic_solubility [3]: 436 µM
- Papp at […], 2 µM [4]: 17.1 ×10⁻⁶ cm/s
- logD [5]: 3
Compound: COC(c1cc(Cl)c2c(c1Cl)C(=O)N(Cc1c(C)cc(C)[nH]c1=O)CC2)C1CCOC1 (single isomer, unassigned; (+)-10a)

- pIC50 [6]: 7.96
- pKi [7]: 9.82
- pIC50 [1]: 7.96
- microsomal CLint [2]: 41.5 µL/min/mg
- Kinetic_solubility [3]: 540 µM
- Papp at […], 2 µM [4]: 2.9 ×10⁻⁶ cm/s
- logD [5]: 2.3
Compound: Cc1cc(C)c(CN2CCc3c(Cl)cc(C(CO)C4CCOCC4)c(Cl)c3C2=O)c(=O)[nH]1 (single isomer, unassigned; (-))

- pIC50 [6]: 7.33
- pKi [7]: 8.72
- pIC50 [1]: 7.30
- microsomal CLint [2]: 128 µL/min/mg
- Kinetic_solubility [3]: 439 µM
- permeability [4]: 18.7 ×10⁻⁶ cm/s
Compound: COC(c1cc(Cl)c2c(c1Cl)C(=O)N(Cc1c(C)cc(C)[nH]c1=O)CC2)C1CCOC1 (single isomer, unassigned; (+))

- pIC50 [6]: 7.80
- pKi [7]: 9.72
- pIC50 [1]: 7.62
- microsomal CLint [2]: 66.9 µL/min/mg
- Kinetic_solubility [3]: 439 µM
- permeability [4]: 7.2 ×10⁻⁶ cm/s
Compound: COc1cc(C)[nH]c(=O)c1CN1CCc2c(Cl)cc(C(OC)C3CCOC3)c(Cl)c2C1=O (stereo in doubt; 22b)

- pIC50 [6]: 7.80
- pKi [7]: 9.19
- pIC50 [1]: 7.60
- microsomal CLint [2]: 72.7 µL/min/mg
- solubility kinetic [3]: 523 µM (≈ 280 µg/mL)
- Papp at […], 2 µM [4]: 7 ×10⁻⁶ cm/s
- logD [5]: 2.7
Compound: COC(c1cc(Cl)c2c(c1Cl)C(=O)N(Cc1c(C)cc(C)[nH]c1=O)CC2)C1CCN(C2COC2)CC1 (single isomer, unassigned; (+))
